≈ marks a conversion by molar mass, not a printed value. Calls of active or inactive are those of the source. The rule behind the calls is not given here.
Tests used:
[1] = Inhibition of Staphylococcus aureus ClpXP expressed in Escherichia coli […] using FITC-casein substrate in presence of ATP-regenerating system incubated for 50 mins by fluorescence based assay
Method in brief: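 3.6 μM SaClpP with 3 μM SaClpX in 25 mM Hepes pH 7.5, 20 mM MgCl2, 30 mM KCl, 0.03% Tween 20, 10% glycerol, 2 mM DTT. ATP regeneration: 4 mM ATP, 20 U/mL creatine kinase, 16 mM creatine phosphate. FITC-casein 0.048 mg/mL, 494/521 nm for 50 min; slope 300–1200 s vs DMSO. Thrice, triplicate wells.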

[2] = Inhibition of human ClpP (57 to 277 residues) expressed in Escherichia coli […] pre-incubated for 10 mins before Ac-WLA-AMC addition and measured after 1 hr by fluorescence based assay relative to control
Method in brief: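 hClpP (3.5 μM monomer) in 25 mM Tris-HCl pH 8.0, 100 mM KCl. Preincubated 10 min at RT with inhibitor, two-fold dilutions over 8 steps from 100 μM. Then 100 μM Ac-WLA-AMC, 380/440 nm for 1 h at 37 °C, slopes normalized to DMSO. Thrice, triplicate wells.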

[3] = Inhibition of Pseudomonas aeruginosa ClpP1 expressed in Escherichia coli […] pre-incubated for 10 mins before Suc-LY- AMC addition and measured after 1 hr by fluorescence based assay relative to control
Method in brief: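 PaClpP1 (0.5 μM monomer) in 25 mM Tris-Cl pH 7.5, 150 mM NaCl. Preincubated 10 min at RT with inhibitor, two-fold dilutions over 8 steps from 50 μM. Then 50 μM Suc-LY-AMC, 380/440 nm for 1 h at 37 °C, slopes normalized to DMSO. Thrice, triplicate wells.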

Staphylococcus aureus [4] = experiment: Growth inhibition of methicillin-resistant Staphylococcus aureus ATCC 33591 incubated for 18 hrs by broth microdilution method; format: functional; conditions: ATCC 33591, 18 h
Method in brief: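 MRSA ATCC 33591 at ~5×10⁵ CFU/mL in MHB with graded compound concentrations vs DMSO; OD600 growth curves over 18 h; three experiments, triplicate wells. MIC by CLSI broth microdilution in CAMHB, 0.5-256 µg/mL, 18 h at 37 °C, lowest concentration with no visible growth.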

Staphylococcus aureus [5] = experiment: Inhibition of virulence-related genes expression in methicillin-resistant Staphylococcus aureus ATCC 33591 assessed as reduction in lukS expression at 4 to 16 uM by qPCR analysis relative to control; format: functional, organism-based
Method in brief: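 Total RNA from 2×10⁸ CFU treated MRSA by liquid-nitrogen freeze-thaw and TRIzol; qPCR relative to gyrB endogenous control; three experiments, triplicate wells.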

[6] = target: T1, ATP-dependent Clp protease proteolytic subunit (Staphylococcus aureus (strain NCTC 8325)) (UniProt Q2G036); experiment: Induction of thermal stabilization of ClpP in methicillin-resistant Staphylococcus aureus ATCC 33591 assessed as protein stability up to 83 degC pre-incubated for 2 hrs by CETSA method
T1 sequence (whole entry): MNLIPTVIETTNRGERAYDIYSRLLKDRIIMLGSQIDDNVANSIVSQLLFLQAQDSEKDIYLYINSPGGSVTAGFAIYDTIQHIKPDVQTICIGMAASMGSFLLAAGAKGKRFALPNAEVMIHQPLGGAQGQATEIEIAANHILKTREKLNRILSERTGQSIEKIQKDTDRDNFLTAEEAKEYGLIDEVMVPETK
Method in brief: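 MRSA grown at 37 °C in TSB with DMSO or 100 µM compound 2 h; cells in TE buffer (~4×10⁹ CFU/mL), lysostaphin 37 °C 30 min; supernatant heated 5 min at set temperatures, 3 min RT, ice, spun 20,000 g 20 min; soluble ClpP by western blot with polyclonal anti-ClpP.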

[7] = Toxicity in BALB/c mouse model of skin abscess infected with methicillin-resistant Staphylococcus aureus ATCC 33591 assessed as induction of adverse effects at 1.5 to 3 mg/kg injected into shaved area of skin once daily for 4 days measured every day; format: organism-based; conditions: in vivo, other, 96 h
Method in brief: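 Female BALB/c mice, 6-8 weeks, n=5 per group, backs shaved and depilated 1 day before; 50 µL subcutaneous 1.7 × 10⁹ CFU/mL MRSA ATCC 33591. From 6 h post-infection, 40 µL vehicle, vancomycin 3 mg/kg, or compound 1.5 or 3 mg/kg injected at infection site once daily for 4 days; weight recorded daily. Skin homogenised in saline 12 h after last dose, plated on LB agar 37 °C ≥16 h; log10 CFU/abscess; t-test.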

[8] = Toxicity in BALB/c mouse model of skin abscess infected with methicillin-resistant Staphylococcus aureus ATCC 33591 assessed as effect on creatinine levels at 1.5 to 3 mg/kg injected into shaved area of skin once daily for 4 days; format: organism-based; conditions: in vivo, other, 96 h
Method in brief: (§1)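 Infected BALB/c mice (n=5/group) dosed 1.5 or 3 mg/kg into the infected skin once daily for 4 days; blood collected on day 4 and day 14, centrifuged 3,500 rpm 15 min, serum biochemistry analysed.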

[9] = Toxicity in BALB/c mouse model of skin abscess infected with methicillin-resistant Staphylococcus aureus ATCC 33591 assessed as increase in AST levels at 1.5 to 3 mg/kg injected into shaved area of skin once daily for 4 days; format: organism-based; conditions: in vivo, other, 96 h; method in brief: as §1
[10] = Toxicity in BALB/c mouse model of skin abscess infected with methicillin-resistant Staphylococcus aureus ATCC 33591 assessed as increase in AST levels at 1.5 to 3 mg/kg injected into shaved area of skin once daily for 4 days measured on day 14; format: organism-based; conditions: in vivo, other, 96 h; method in brief: as §1
[11] = Toxicity in BALB/c mouse model of skin abscess infected with methicillin-resistant Staphylococcus aureus ATCC 33591 assessed as effect on albumin levels at 1.5 to 3 mg/kg injected into shaved area of skin once daily for 4 days; format: organism-based; conditions: in vivo, other, 96 h; method in brief: as §1
[12] = Toxicity in BALB/c mouse model of skin abscess infected with methicillin-resistant Staphylococcus aureus ATCC 33591 assessed as effect on total protein levels at 1.5 to 3 mg/kg injected into shaved area of skin once daily for 4 days; format: organism-based; conditions: in vivo, other, 96 h; method in brief: as §1
[13] = Toxicity in BALB/c mouse model of skin abscess infected with methicillin-resistant Staphylococcus aureus ATCC 33591 assessed as effect on alanine transaminase levels at 1.5 to 3 mg/kg injected into shaved area of skin once daily for 4 days; format: organism-based; conditions: in vivo, other, 96 h; method in brief: as §1
Staphylococcus aureus [14] = experiment: (§2) Antivirulence activity against methicillin-resistant Staphylococcus aureus ATCC 33591 infected in BALB/c mouse model of skin abscess assessed as reduction in skin inflammation at 1.5 to 3 mg/kg injected into shaved area of skin once daily for 4 days measured after 12 hrs post last dose by hematoxylin and eosin staining based optical microscopy; format: functional, organism-based
Method in brief: (§3)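 Same MRSA ATCC 33591 skin-abscess model in female BALB/c mice (n=5/group), 40 µL compound at 1.5 or 3 mg/kg injected into the infected shaved skin once daily for 4 days. On day 4 infected skin and heart, liver, spleen, lung, kidney fixed in 4% paraformaldehyde, embedded, sectioned, H&E stained and examined by microscopy; PBS-treated uninfected and vehicle controls.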

Staphylococcus aureus [15] = experiment: as §2, with “heart histopathological changes” for “skin inflammation”; format: functional, organism-based; method in brief: as §3
Staphylococcus aureus [16] = experiment: as §2, with “kidney histopathological changes” for “skin inflammation”; format: functional, organism-based; method in brief: as §3

`CC(C)C[C@H](NC(=O)[C@H](Cc1c[nH]c2ccccc12)NC(=O)c1cc(Cl)ccc1Cl)B(O)O` showed an IC50 [1] of 69.6 µM, an IC50 [2] of 3 to 25 µM and an IC50 [3] of 3 to 25 µM. For the same compound, the MIC (Staphylococcus aureus [4]) was 64 to 128 µg/mL (≈ 131 to 261 µM), the inhibition (Staphylococcus aureus [5]) was “Active” and the Activity [6] was “Active”. The Activity [7] was “Non-Toxic”, the Activity [8] was “Non-Toxic” and the Activity [9] was “Toxic”. The Activity [10] was “Non-Toxic”, the Activity [11] was “Non-Toxic” and the Activity [12] was “Non-Toxic”. The Activity [13] was “Non-Toxic”, the Activity (Staphylococcus aureus [14]) was “Active” and the Activity (Staphylococcus aureus [15]) was “Active”. For the same compound, the Activity (Staphylococcus aureus [16]) was “Active”.
